# Yeast superoxide = lowers age-related superoxide in aged yeast cells | hit rate 0.18% among 330,000 | S. cerevisiae aged cells, superoxide DHE fluorescence; hits give low values | superoxide response (% of plate mean), % at 10 µM | AID 2690;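 active = superoxide response under a set limit, about three screen SD below normal, cut at about 65% in these data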;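 also: yeast aged for seven days with compound at 30 °C before DHE staining; 100% = average MFI of all compound-treated wells on the plate with controls excluded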
# TRPC4 block = TRPC4 (mouse) channel inhibition | B-score at 10 µM | HEK293 TRPC4beta/mu-opioid, DAMGO-evoked Fluo4 calcium flux; hits give low values | hit rate 0.39% among 300,000 | Q9QUQ5;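 active = B-score over 3 SD under the library average, no early fluorescence shift, positive overall ratio signal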
#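 Material: HEK293 cells with stable TRPC4beta plus mu-opioid receptor expression; probe or stimulus: DAMGO in two steps, submaximal then maximal; technique: Fluo4 calcium fluorescence by kinetic imaging, 5 s 1 Hz baseline; measure: integrated fluorescence ratio relative to baseline, converted to per-well B score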
# TRPC4 agonist = opens the mouse TRPC4 cation channel; hit rate 0.49% among 310,000; AID 2237; Q9QUQ5; HEK293 TRPC4beta/mu-opioid, Fluo4 calcium fluorescence; hits give high values; B-score at 10 µM;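 active = B-score above 5 SD of library B-scores, and initial fluorescence ratio not above library mean plus 5 SD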;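 also: positive B-score marks a calcium rise read as TRPC4 activation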
#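 System – HEK293 cells stably co-expressing mouse TRPC4beta and mu-opioid receptor · Signal – Fluo4 calcium-sensitive dye fluorescence, kinetic, 1 Hz baseline · Benchmarks – buffer (low) and maximal DAMGO (high) · Read-out – B score of integrated fluorescence ratio per well · Incubation – dye loading 45 min room temperature, 110 s kinetic read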
# TRPC4 potent = allosterically enhances the mouse TRPC4 cation channel; hit rate 0.42% among 310,000; Q9QUQ5; B-score at 10 µM; HEK293 TRPC4beta/mu-opioid, DAMGO EC20, Fluo-4 Ca2+ flux; hits give high values;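 active = B-score of calcium response area above 5 SD of library B-scores, with initial fluorescence ratio within 5 SD of library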;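 also: B-score of integrated fluorescence ratio over time as area under calcium response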
# TRPC6 act = activates the mouse TRPC6 cation channel. HEK293-TRPC6 membrane potential dye fluorescence; hits give high values. B-score at 10 µM. hit rate 0.13% among 310,000. AID 2550;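 active = B-score of the integrated fluorescence ratio above library mean plus 3 SD, and starting fluorescence ratio within library mean plus 5 SD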;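 also: higher score means more depolarization so channel activation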
# TRPC6 inhibitor = mouse TRPC6 channel inhibition; Q61143; HEK293-TRPC6, membrane potential dye, ACh-evoked depolarization; hits give low values; B-score at 10 µM; hit rate 1.1% among 310,000;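 active = B-score under library mean minus 3 SD, initial fluorescence not abnormally high, positive integrated signal ratio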;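 also: B-score derived from integrated fluorescence ratio over the kinetic read; more negative B-score means stronger inhibition of depolarization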
# * = called active by the depositor; i = inactive; · = not tested or not shown. Shown are actives, neighbours in structure and some others; about 2.3% of the full set was active somewhere.
SMILES,Yeast superoxide,TRPC4 block,TRPC4 agonist,TRPC4 potent,TRPC6 act,TRPC6 inhibitor
O=[N+]([O-])c1ccc(N2CCN(CCOc3nonc3-c3ccccc3)CC2)c(Cl)c1,120.2,i,i,17*,i,i
CCOc1nc(C)cc(C)c1S(=O)(=O)c1cccc(C)c1,100.3,i,i,19*,i,i
N#CCCN1CCN(S(=O)(=O)c2ccc(S(=O)(=O)N3CCCCCC3)cc2)CC1,95.9,i,i,i,i,i
CCCCN(CC)c1nc(-c2ccncc2)nc2ccccc12,90.9,i,i,i,i,i
CSCCNCc1c(C(=O)N2CCOCC2)nc2c(C)cccn12,98.2,i,i,i,i,i
Cc1ccc(C(=O)OCCN2CCN(c3ncc(C(F)(F)F)cc3Cl)CC2)cc1,89.7,i,i,16*,i,i
O=S(=O)(NCc1nnc2c(C(F)(F)F)cc(Cl)cn12)c1ccccc1,108.7,i,i,i,i,i
CCOC(=O)C1(CC2CCCCO2)CCN(Cc2cc(F)ccc2-n2cccn2)CC1 (centres undefined),98.3,i,91*,i,i,i
CN1CCC23c4ccccc4NC1C21CCN(C)C3Nc2ccccc21,88.0,i,i,i,i,i
O=C(Nc1ccccc1)Nc1csc2ccccc12,62.6*,i,i,i,i,i
CCOC(=O)C1=NN(C(=O)c2ccccc2)C(O)(c2ccc(C)cc2)C1 (centres undefined),88.3,i,i,i,i,i
CC(=O)Nc1cccc(NC(=O)c2ccc(C(=O)Nc3cccc(NC(C)=O)c3)nc2)c1,91.6,i,73*,i,i,i
CC1(C)CC2CC(C)(CN2C(=O)c2cc(-c3ccc(O)cc3)on2)C1 (centres undefined),98.2,-6*,i,i,i,i
Cc1cccn2c(=O)c3cc(C(=O)NCC4CCCO4)c(=N)n(CCN4CCOCC4)c3nc12 (centres undefined),113.3,i,i,i,i,i
CCC1CCCCN1CCN1C(=O)C2C(C(=O)Nc3cccc(OC)c3)C3C=CC2(O3)C1C(=O)NC1CCCCC1 (centres undefined),103.1,i,i,i,i,i
COc1ccc(S(=O)(=O)N2CCN=C2SCc2cccnc2)cc1,94.3,i,i,i,i,i
O=C(/C=C/c1ccco1)Oc1cc(Br)cc(/C=N/NC(=O)c2ccccc2O)c1,96.9,i,i,12*,i,i
CCOC(=O)C1=C(C)N=c2s/c(=C/c3cccc([N+](=O)[O-])c3O)c(=O)n2C1c1ccc(OC)cc1OC (centres undefined),101.7,i,i,i,i,-5.25*
CCOC(=O)C1=C(C)N(C)C(=O)NC1c1cccc([N+](=O)[O-])c1 (centres undefined),87.6,i,i,i,i,i
CCC(C)(C)c1ccc(Oc2cccc(C(=O)O)c2)cc1,94.5,i,i,i,i,i
COc1ccc(-n2c(-c3ccccc3)cc3c2CCCC3=O)cc1,127.8,i,i,i,i,i
O=C(NC(=S)NNC(=O)c1cccs1)c1ccc(Br)o1,125.9,i,180*,i,i,i
Cc1ccc(NS(=O)(=O)c2ccc(C(=O)NCc3ccccn3)cc2)cc1,106.7,i,44*,i,i,i
COc1ccc(C(=O)C2CCCN(Cc3ccc4nonc4c3)C2)c(OC)c1 (centres undefined),88.4,-6*,i,i,i,i
Cc1cc2oc(C(=O)Nc3ccc(S(=O)(=O)Nc4ncccn4)cc3)c(C)c2cc1Cl,89.1,i,i,i,i,i
CC(=O)N(Cc1c(C)nn(-c2ccccc2)c1Cl)c1ccc(Cl)cc1,105.5,i,i,i,i,i
Cc1ccc2nc3c(cc(C(=O)NCc4ccco4)c(=N)n3C3CCCC3)c(=O)n2c1,99.2,i,i,i,i,i
CN(Cc1ccccc1)C(=O)CN(c1ccccc1Cl)S(C)(=O)=O,92.1,i,i,i,i,i
